# Test results reported in ChEMBL document CHEMBL3872228, “A new scaffold of topoisomerase I inhibitors: Design, synthesis and biological evaluation” (2016).
# Calls of active or inactive are those of the source. No cut-off for these calls is given here.
# Tests used:
# [1] = Growth inhibition of human H460 cells after 72 hrs by trypan blue assay; type: functional; conditions: NCI-H460, 72 h
# Summary of the method: (§1)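 Medium: HeLa in F-12 [HAM]; H460 and MSTO-211H in RPMI 1640 plus Hepes, pyruvate and glucose. All media contained 10% heat-inactivated FCS and antibiotics; 37°C, 5% CO2. 3–4 × 10^4 cells/well grew 24 h, then test agents were added at various concentrations for 72 h. Viability by trypan blue; GI50 = concentration giving 50% reduction in cell number vs control.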
# [2] = Growth inhibition of human MSTO-211H cells after 72 hrs by trypan blue assay; type: functional; summary of the method: as §1
# [3] = Growth inhibition of human HeLa cells after 72 hrs by trypan blue assay; type: functional; summary of the method: as §1
# [4] = Binding affinity to DNA (unknown origin) assessed as induction of negative LD signal at 260 nm at 1.2 x 10^-5 M by linear flow dichroism method; conditions: in the assay text read “380 to 520 nm” for “260 nm”
# Summary of the method: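 Linear flow dichroism: aqueous DNA solutions at 1.9 × 10^-3 M in ETN buffer (10 mM TRIS, 1 mM EDTA, pH 7.0, 0.01 M NaCl); spectra recorded at 25°C at [drug]/[DNA] ratios of 0 and 0.08.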
# [5] = biological target: T1, DNA topoisomerase 1 (Homo sapiens) (UniProt P11387); experiment: Inhibition of human recombinant topoisomerase 1 catalytic activity assessed as decrease in relaxation of supercoiled pBR322 DNA at 100 uM after 60 mins by agarose gel electrophoresis
# T1 sequence (whole entry): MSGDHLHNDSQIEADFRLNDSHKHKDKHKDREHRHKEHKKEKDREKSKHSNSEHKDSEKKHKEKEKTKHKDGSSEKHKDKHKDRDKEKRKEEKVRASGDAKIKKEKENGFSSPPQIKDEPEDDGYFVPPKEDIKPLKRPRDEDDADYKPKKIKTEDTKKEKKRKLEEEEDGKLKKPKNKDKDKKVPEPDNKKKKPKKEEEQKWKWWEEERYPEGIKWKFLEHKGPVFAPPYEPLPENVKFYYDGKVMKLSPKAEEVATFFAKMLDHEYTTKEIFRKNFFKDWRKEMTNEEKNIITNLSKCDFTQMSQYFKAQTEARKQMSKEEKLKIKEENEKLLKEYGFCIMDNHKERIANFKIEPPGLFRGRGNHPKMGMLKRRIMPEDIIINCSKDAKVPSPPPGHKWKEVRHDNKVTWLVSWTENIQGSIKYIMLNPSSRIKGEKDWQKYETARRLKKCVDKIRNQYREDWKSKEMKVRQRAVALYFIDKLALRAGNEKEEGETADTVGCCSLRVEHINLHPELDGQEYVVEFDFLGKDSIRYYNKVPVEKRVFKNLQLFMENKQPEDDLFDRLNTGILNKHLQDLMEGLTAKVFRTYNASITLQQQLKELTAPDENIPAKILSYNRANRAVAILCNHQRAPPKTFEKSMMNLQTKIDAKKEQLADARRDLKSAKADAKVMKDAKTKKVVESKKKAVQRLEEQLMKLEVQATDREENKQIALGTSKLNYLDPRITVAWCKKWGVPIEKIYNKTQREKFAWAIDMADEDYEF
# Summary of the method: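 Supercoiled pBR322 plasmid (0.25 µg) with 2U human recombinant topoisomerase I plus test compound, 60 min at 37 °C. Stopped with SDS stop buffer and proteinase K (50 µg/mL), a further 30 min at 37 °C. Run on 1% agarose; post-stained with ethidium bromide 1 µg/mL in TAE and imaged under UV.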
# [6] = biological target: T1, DNA topoisomerase 1 (Homo sapiens); experiment: Poison activity at human recombinant topoisomerase 1 assessed as enzyme-supercoiled pBR322 DNA cleavable complex at 25 to 100 uM after 60 mins by agarose gel electrophoresis
# [7] = biological target: T1, DNA topoisomerase 1 (Homo sapiens); experiment: Poison activity at human recombinant topoisomerase 1 assessed as enzyme-supercoiled pBR322 DNA cleavable complex at 500 uM after 60 mins by agarose gel electrophoresis
Compound,GI50 [1],GI50 [2],GI50 [3],Activity [4],inhibition [5],Activity [6],Activity [7]
C=CC[C@@]12CCN[C@@H]1n1c3nc4ccc(O)cc4cc3c(=O)c3cc(O)cc2c31,4.8 µM,7 µM,15.3 µM,,,,
COc1ccc2nc3c(cc2c1)c(=O)c1cccc2c1n3[C@H]1NCC[C@@]21CCO,0.85 µM,1.9 µM,1.4 µM,Active,Active,Active,
C=CC[C@@]12CCN(C(=O)OC(C)(C)C)[C@@H]1n1c3nc4ccc(O)cc4cc3c(=O)c3cccc2c31,32.7 µM,24.1 µM,30.5 µM,,,,
C=CC[C@@]12CCN[C@@H]1n1c3nc4ccc(O)cc4cc3c(=O)c3cccc2c31,> 50 µM,18.7 µM,19 µM,,,,
C=CC[C@@]12CCN[C@@H]1n1c3nc4ccc(O)c(CN(C)C)c4cc3c(=O)c3cccc2c31,26.2 µM,29.1 µM,29.3 µM,,,,
C=CC[C@@]12CCN[C@@H]1n1c3nc4ccc(OC)cc4cc3c(=O)c3cc(OC)cc2c31,18.6 µM,13.5 µM,16.6 µM,,,,
C=CC[C@@]12CCN(C(=O)OC(C)(C)C)[C@@H]1n1c3nc4ccc(O)c(CN(C)C)c4cc3c(=O)c3cccc2c31,17.8 µM,22.8 µM,35.2 µM,,,,
CN(C)Cc1c(O)ccc2nc3c(cc12)c(=O)c1cccc2c1n3[C@H]1N(C(=O)OC(C)(C)C)CC[C@@]21CCO,16.4 µM,20 µM,13 µM,,,,
CC[C@@]1(O)C(=O)OCc2c1cc1n(c2=O)Cc2cc3ccccc3nc2-1 [CAMPTOTHECIN],0.002 µM,0.0021 µM,0.0054 µM,,,,
C=CC[C@@]12CCN[C@@H]1n1c3nc4ccccc4cc3c(=O)c3cccc2c31,14.4 µM,13 µM,16.5 µM,,,,
C=CC[C@@]12CCN[C@@H]1n1c3nc4ccc(OC)cc4cc3c(=O)c3cccc2c31,8.9 µM,7.8 µM,14.8 µM,Active,Active,,Active
C=CC[C@@]12CCN(C)[C@@H]1n1c3nc4ccc(OC)cc4cc3c(=O)c3cc(OC)cc2c31,50 µM,34.2 µM,18.3 µM,,,,
CC(C)(C)OC(=O)N1CC[C@@]2(CCO)c3cccc4c(=O)c5cc6cc(O)ccc6nc5n(c34)[C@@H]12,26.8 µM,13.7 µM,13 µM,,,,
C=CC[C@@]12CCN[C@@H]1n1c3nc4ccccc4cc3c(=O)c3cc(OC)cc2c31,32.2 µM,14.4 µM,30.7 µM,,,,
